Source: ChEMBL document CHEMBL1125736, “N-[(omega-amino-1-hydroxyalkyl)phenyl]methanesulfonamide derivatives with class III antiarrhythmic activity” (1991)

Assays:
[1] = test system: Canis familiaris; experiment: Conduction time for ventricular refractory period of the second premature stimulus was tested in dogs at a dose of 0.3 mg/kg through intravenous administration. (baseline value- 123+/-4); format: functional, Canis lupus familiaris, Cardiac ventricle
[2] = test system: Canis familiaris; experiment: Compound was tested in vivo in dogs at a dose of 0.3 mg/kg through intravenous route and time at which nonsustained ventricular arrhythmias were induced was recorded.(Base line value-1); format: functional, Canis lupus familiaris, Cardiac ventricle
Summary of the method: (§1)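 Dogs with myocardial infarction were studied 3-9 days after infarction. They were reanesthetized with pentobarbital, ventilated, and electrodes were placed via thoracotomy; blood gases were monitored. Control ERPs and reproducible inducibility were set by programmed electrical stimulation, then cumulative iv doses were given. Agents were in glass-distilled water or NaOH-neutralized saline (pH 6.7-7.0). Animals were counted per category: NI, nonsustained, sustained, VF, or AV block preventing atrial pacing.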

[3] = test system: Canis familiaris; experiment: Conduction time from Q wave to T wave of lead II electrocardiogram corrected for heart rate was tested in dogs at a dose of 0.1 mg/kg through intravenous administration. (baseline value- 352+/-7); format: functional, Canis lupus familiaris
[4] = test system: Canis familiaris; experiment: Compound was tested in vivo in dogs at a dose of 0.3 mg/kg through intravenous route and time at which ventricular arrhythmias were not indicible was recorded.(Base line value-1); format: functional, Canis lupus familiaris, Cardiac ventricle; summary of the method: as §1
[5] = test system: Canis familiaris; experiment: Compound was tested in vivo in dogs at a dose of 0.3 mg/kg through intravenous route and time at which ventricular fibrillation was induced was recorded.(Base line value-6); format: functional, Canis lupus familiaris, Cardiac ventricle; summary of the method: as §1
[6] = test system: Canis familiaris; experiment: Compound was tested in vivo in dogs at a dose of 0.1 mg/kg through intravenous route and number of animals in which ventricular fibrillation was induced was recorded.(Base line value-6)
[7] = test system: Canis familiaris; experiment: Compound was tested in vivo in dogs at a dose of 0.1 mg/kg through intravenous route and time at which nonsustained ventricular arrhythmias were induced was recorded.(Base line value-1); format: functional, Canis lupus familiaris, Cardiac ventricle; summary of the method: as §1
[8] = test system: Canis familiaris; experiment: Conduction time for ventricular refractory period of the second premature stimulus was tested in dogs at a dose of 1.0 mg/kg through intravenous administration. (baseline value- 123+/-4); format: functional, Canis lupus familiaris, Cardiac ventricle
[9] = test system: Canis familiaris; experiment: Conduction time from Q wave to T wave of lead II electrocardiogram corrected for heart rate was tested in dogs at a dose of 1.0 mg/kg through intravenous administration. (baseline value- 352+/-7); format: functional, Canis lupus familiaris
[10] = test system: Canis familiaris; experiment: Compound was tested in vivo in dogs at a dose of 1.0 mg/kg through intravenous route and time at which nonsustained ventricular arrhythmias were induced was recorded.(Base line value-1); format: functional, Canis lupus familiaris, Cardiac ventricle; summary of the method: as §1
[11] = organism: Oryctolagus cuniculus; experiment: Tested for effective refractory period measured at a pacing rate of 1 Hz in vitro with rabbit heart tissue preparations.; format: functional
Summary of the method: (§2)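 Isolated rabbit heart tissues, all from one heart, each its own baseline; 2 h equilibration, perfusate changed every 15 min, basal stimulation 2 Hz between measurements. Exposed to 10^-7, 10^-6 and 10^-5 M drug, 15 min each; values reported at 10^-5 M as percent change from baseline. Drug solutions prepared daily in glass-distilled water. Force and rate recorded on polygraph.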

[12] = test system: Canis familiaris; experiment: Conduction time from the His bundle to the onset of ventricular depolarizations was tested in dogs at a dose of 0.3 mg/kg through intravenous administration. (baseline value- 17+/-1 ); format: functional, Canis lupus familiaris, Cardiac ventricle
[13] = test system: Canis familiaris; experiment: Conduction time for ventricular refractory period of the first premature stimulus was tested in dogs at a dose of 0.3 mg/kg through intravenous administration. (baseline value- 137+/-4); format: functional, Canis lupus familiaris, Cardiac ventricle
[14] = organism: Oryctolagus cuniculus; experiment: Tested for conduction time measured at a pacing rate of 3 Hz in vitro with rabbit heart tissue preparations.; format: functional; summary of the method: as §2
[15] = test system: Canis familiaris; experiment: Conduction time from the His bundle to the onset of ventricular depolarizations was tested in dogs at a dose of 0.1 mg/kg through intravenous administration. (baseline value- 17+/-1 ); format: functional, Canis lupus familiaris, Cardiac ventricle
[16] = test system: Canis familiaris; experiment: Conduction time from the atrium to His bundle was tested in dogs at a dose of 0.1 mg/kg through intravenous administration. (baseline value- 73+/-3 ); format: functional, Canis lupus familiaris
[17] = test system: Canis familiaris; experiment: Compound was tested in vivo in dogs at a dose of 1.0 mg/kg through intravenous route and time at which ventricular fibrillation was induced was recorded.(Base line value-6); format: functional, Canis lupus familiaris, Cardiac ventricle; summary of the method: as §1
[18] = test system: Canis familiaris; experiment: Conduction time from the atrium to His bundle was tested in dogs at a dose of 0.3 mg/kg through intravenous administration. (baseline value- 73+/-3 ); format: functional, Canis lupus familiaris
[19] = test system: Canis familiaris; experiment: Compound was tested in vivo in dogs at a dose of 0.1 mg/kg through intravenous route and time at which ventricular arrhythmias were not indicible was recorded.(Base line value-1); format: functional, Canis lupus familiaris, Cardiac ventricle; summary of the method: as §1
[20] = test system: Canis familiaris; experiment: Conduction time for ventricular refractory period of the second premature stimulus was tested in dogs at a dose of 0.1 mg/kg through intravenous administration. (baseline value- 123+/-4); format: functional, Canis lupus familiaris, Cardiac ventricle
[21] = test system: Canis familiaris; experiment: Conduction time from Q wave to T wave of lead II electrocardiogram corrected for heart rate was tested in dogs at a dose of 0.3 mg/kg through intravenous administration. (baseline value- 352+/-7); format: functional, Canis lupus familiaris
[22] = test system: Canis familiaris; experiment: Conduction time from the His bundle to the onset of ventricular depolarizations was tested in dogs at a dose of 1.0 mg/kg through intravenous administration. (baseline value- 17+/-1 ); format: functional, Canis lupus familiaris, Cardiac ventricle
[23] = organism: Oryctolagus cuniculus; experiment: Tested for rate automaticity measured in beats per minute from unpaced right atria of rabbit heart.; format: functional; summary of the method: as §2
[24] = organism: Oryctolagus cuniculus; experiment: Tested for effective refractory period measured at a pacing rate of 3 Hz in vitro with rabbit heart tissue preparations.; format: functional; parameters: unit: %; summary of the method: as §2
[25] = organism: Oryctolagus cuniculus; experiment: Tested for conduction time measured at a pacing rate of 1 Hz in vitro with rabbit heart tissue preparations.; format: functional; summary of the method: as §2
[26] = test system: Canis familiaris; experiment: Compound was tested in vivo in dogs at a dose of 1.0 mg/kg through intravenous route and time at which ventricular arrhythmias were not indicible was recorded.(Base line value-1); format: functional, Canis lupus familiaris, Cardiac ventricle; summary of the method: as §1
[27] = test system: Canis familiaris; experiment: Compound was tested in vivo in dogs at a dose of 0.3 mg/kg through intravenous route and time at which sustained ventricular arrhythmias were induced was recorded.(Base line value-3); format: functional, Canis lupus familiaris, Cardiac ventricle; summary of the method: as §1
[28] = test system: Canis familiaris; experiment: Conduction time for ventricular refractory period of the first premature stimulus was tested in dogs at a dose of 0.1 mg/kg through intravenous administration. (baseline value- 137+/-4); format: functional, Canis lupus familiaris, Cardiac ventricle
[29] = test system: Canis familiaris; experiment: Compound was tested in vivo in dogs at a dose of 0.1 mg/kg through intravenous route and time at which sustained ventricular arrhythmias were induced was recorded.(Base line value-3); format: functional, Canis lupus familiaris, Cardiac ventricle; summary of the method: as §1
[30] = test system: Canis familiaris; experiment: Conduction time from the atrium to His bundle was tested in dogs at a dose of 1.0 mg/kg through intravenous administration. (baseline value- 73+/-3 ); format: functional, Canis lupus familiaris
[31] = organism: Oryctolagus cuniculus; experiment: Tested for force of contraction measured in mg at a pacing rate of 2 Hz in vitro with rabbit heart tissue preparations.; format: functional; summary of the method: as §2
[32] = test system: Canis familiaris; experiment: Conduction time for ventricular refractory period of the first premature stimulus was tested in dogs at a dose of 1.0 mg/kg through intravenous administration. (baseline value- 137+/-4); format: functional, Canis lupus familiaris, Cardiac ventricle
[33] = test system: Canis familiaris; experiment: Compound was tested in vivo in dogs at a dose of 1.0 mg/kg through intravenous route and time at which sustained ventricular arrhythmias were induced was recorded.(Base line value-3); format: functional, Canis lupus familiaris, Cardiac ventricle; summary of the method: as §1

`CCCCCCCN(CC)CCCC(O)c1ccc(NS(C)(=O)=O)cc1` (stereo not drawn) [IBUTILIDE] gave a Time [1] of 139 ms, a Time [2] of 2 animals and a Time [3] of 372 ms. It also gave a Time [4] of 5 animals, a Time [5] of 2 animals and a number of animals [6] of 1 animals. The Time [7] was 5 animals, the Time [8] was 128 ms and the Time [9] was 364 ms. The Time [10] was 2 animals, the ERP1 [11] was 18 and the Time [12] was 17 ms. It also gave a Time [13] of 154 ms, a CT3 [14] of 31.2 and a Time [15] of 16 ms. It also gave a Time [16] of 73 ms, a Time [17] of 1 animals and a Time [18] of 75 ms. It also gave a Time [19] of 3 animals, a Time [20] of 137 ms and a Time [21] of 387 ms. It also gave a Time [22] of 17 ms, a Rate [23] of -22 and an ERP3 [24] of 15.8. For the same compound, the CT1 [25] was 14.6, the Time [26] was 4 animals and the Time [27] was 0 animals. For the same compound, the Time [28] was 151 ms, the Time [29] was 2 animals and the Time [30] was 77 ms. For the same compound, the FOC [31] was 1.9, the Time [32] was 146 ms and the Time [33] was 0 animals.
